HCV NS3 hel inh: inhibitors of HCV NS3 helicase, primary screen, biochemical, Cy5 molecular beacon fluorescence; Hepatitis C virus NS3 helicase; 0.56% of 290,000 active; AID 1800, 2009; inhibition, % at 10.9 µM; NS3 helicase DNA unwinding;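 active = inhibition above the mean of all tested compounds plus 3 SD, set per campaign, cut at about 35% in these data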
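Assay system – hepatitis C virus NS3 helicase domain fragment enzyme · Buffer or medium – MOPS pH 6.5, MgCl2, DTT, Tween20, BSA · Reagent – Cy5/quencher beacon DNA duplex and ATP to start · Compound – single 10.9 µM dose · Timing – 1 h at 25 °C · Technique – Cy5 beacon fluorescence read at start and 1 h · Measure – % inhibition of unwinding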
HSP90 inh: HSP90 inhibitors, primary screen, cell lysate, luminescence. Rabbit reticulocyte lysate, luciferase refolding luminescence, 3 h. AID 1789, 2009. Heat shock protein HSP 90 (rabbit reticulocyte lysate; luciferase refolding). inhibition, % at 5.6 µM. 0.91% of 290,000 active;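 active = inhibition above the screen-wide mean plus 3 SD, computed separately per campaign, cut at about 16% in these data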;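 note: inhibitors lower the luminescence because luciferase stays unfolded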
FID counter: compounds displacing fluorescent DNA intercalator, primary screen, artefact control for HCV NS3 helicase inhibitor project, biochemical, FID fluorescence; DNA fluorescent intercalator displacement; inhibition, % at 7.9 µM; 0.17% of 290,000 active; AID 1845, 2009; in the data active = inhibition above about 37%;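 note: higher means more ethidium bromide displaced from hairpin DNA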
HSF-1 act: HSF-1 activators, primary screen, NIH3T3-HGL cells, MG132 stress, luminescence, single point. NIH3T3-HGL HSF-1 luciferase reporter, 8 h; 100% = twice DMSO control signal. 1.7% of 300,000 active. activation, % at 9 µM;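 active = mean replicate activation of at least 50% with a set share of replicates each reaching 50%; inconclusive = only one of those two conditions met; inactive = mean below 50% and too few replicates reaching it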
HSF1 inh: HSF1 inhibitors in luciferase reporter cells, primary screen, cell-based, NIH3T3, luminescence. NIH3T3-HGL HSE-luciferase, MG132-induced, luminescence 8 h; stronger effect = lower value. activity change, negative = inhibition, % at 7.5 µM (by protocol). 0.77% of 300,000 active. AID 2098, 2009;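 active = more than half of replicate wells show activity change below -50%, luminescence cut by over half; inconclusive = some wells, but at most half, below -50%; inactive = no replicate well below -50%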;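 note: luciferase reports HSF-1 transcriptional activity via heat shock element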
HCV core dimer: inhibitors of HCV core protein dimerization, primary screen, biochemical, TR-FRET, high-throughput | TR-FRET GST/Flag-core106 dimerization, 1536-well | inhibition, % at 5 µM | 0.33% of 300,000 active | AID 1899, 2009;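 active = inhibition above the mean of all tested compounds plus 3 SD, set per screening campaign, cut at about 45% in these data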
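System: GST/Flag-tagged HCV core106 proteins. Incubation: compound-protein-antibody incubation 4 h at 22.5 °C. Technique: HTRF with 340 nm excitation, 617/671 nm emission. Medium: KF-containing HEPES buffer, pH 7.45, DTT, CHAPS, BSA. Read-out: inhibition (%) from 671 over 617 nm ratio. Also added: Eu(K)-anti-GST 90 ng/mL plus XL665-anti-Flag 1 µg/mL.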
Numbers stand for hits. A selection: hits, their analogues and other compounds. The true share with any hit is near 3.9%.

Results for O=C(c1ccc([N+](=O)[O-])cc1)N1CCN(c2ncc(Br)cn2)CC1 ?
HCV NS3 hel inh: inactive; HSP90 inh: inactive; FID counter: inactive; HSF-1 act: inactive; HSF1 inh: -76; HCV core dimer: inactive

How did COc1ccc(/C=N\NC(=O)c2ccccc2)cc1COc1ccccc1 do in these assays?
HCV NS3 hel inh: inactive; HSP90 inh: inactive; FID counter: inactive; HSF-1 act: inactive; HSF1 inh: inactive; HCV core dimer: inactive

How did N#CC(=C1N=c2ccccc2=N1)c1c(O)[nH]c2ccccc12 do in these assays?
HCV NS3 hel inh: inactive; HSP90 inh: inactive; FID counter: inactive

What do the screens show for `Cc1ccc(C2Nc3ccc4ccccc4c3C3=C2C(=O)CC(C)(C)C3)o1` (centres undefined)?
HCV NS3 hel inh: inactive; HSP90 inh: inactive; FID counter: inactive; HSF-1 act: 86; HSF1 inh: inactive; HCV core dimer: inactive

How did Cc1nc(NCCc2ccc(F)cc2)c(C#N)c(C)c1[N+](=O)[O-] do in these assays?
HCV NS3 hel inh: inactive; HSP90 inh: inactive; FID counter: inactive; HSF-1 act: 51; HSF1 inh: inactive; HCV core dimer: inactive

What do the screens show for `COc1ccc(-n2nc3c(N4CCC(C(=O)N5CCC(C)CC5)CC4)nnc(C)c3c2C)cc1`?
HCV NS3 hel inh: inactive; HSP90 inh: inactive; FID counter: inactive; HSF-1 act: 55; HSF1 inh: inactive; HCV core dimer: inactive

How did Cc1ccc(S(=O)(=O)N(OCc2ccccc2)C(C)C(=O)O)cc1 (centres undefined) do in these assays?
HSF-1 act: inactive; HSF1 inh: inactive; HCV core dimer: inactive

How did CCOc1ccc(OCCn2nnc3ccccc3c2=O)cc1 do in these assays?
HCV NS3 hel inh: inactive; HSP90 inh: inactive; FID counter: inactive; HSF-1 act: 83; HSF1 inh: inactive; HCV core dimer: inactive

Results for COc1ccc(C2=NN3C(C2)c2ccccc2OC3c2cccs2)cc1 (centres undefined) ?
HCV NS3 hel inh: inactive; HSP90 inh: inactive; FID counter: inactive; HSF-1 act: 63; HSF1 inh: inactive; HCV core dimer: inactive

How did O=C(Cn1c(=O)oc2ccccc21)NCCc1ccccc1 do in these assays?
HCV NS3 hel inh: inactive; HSP90 inh: inactive; FID counter: inactive; HSF-1 act: inactive; HSF1 inh: inactive; HCV core dimer: inactive

Results for Cc1ccc(C2C(C#N)=C(N)Oc3c2sc2ccccc32)o1 (centres undefined) ?
HCV NS3 hel inh: inactive; HSP90 inh: inactive; FID counter: inactive; HCV core dimer: 80

What do the screens show for `S=C(N/N=C/c1cccs1)NC1CC2CCC1C2` (centres undefined)?
HCV NS3 hel inh: inactive; HSP90 inh: inactive; FID counter: inactive; HSF-1 act: 64; HSF1 inh: inactive; HCV core dimer: inactive

Results for C=CCNC(=O)C1CC(=O)N(c2ccc(OCC(=O)Nc3ccccc3)cc2)C1 (centres undefined) ?
HCV NS3 hel inh: inactive; HSP90 inh: inactive; FID counter: inactive; HSF-1 act: 53; HSF1 inh: inactive; HCV core dimer: inactive

What do the screens show for `O=C(NC12CC3CC(CC(C3)C1)C2)c1ccc(-c2cccc(Cl)c2)o1`?
HCV NS3 hel inh: inactive; HSP90 inh: 17; FID counter: inactive; HSF-1 act: inactive; HSF1 inh: inactive; HCV core dimer: inactive

Results for O=C(CSc1ncn[nH]1)NNC(=O)c1ccccc1 ?
HSF-1 act: inactive; HSF1 inh: inactive; HCV core dimer: inactive

Results for COc1ccc(CCNC(=O)C(=O)NCCC2CCCCN2S(=O)(=O)c2ccccc2)cc1 (centres undefined) ?
HSF-1 act: inactive; HSF1 inh: inactive; HCV core dimer: inactive

How did Cc1cccc(/C=N/NC(=O)Cc2ccc(Cl)cc2)c1O do in these assays?
HCV NS3 hel inh: inactive; HSP90 inh: inactive; FID counter: inactive; HSF-1 act: inactive; HSF1 inh: inactive; HCV core dimer: inactive

Results for NC(=O)c1c(NC(=O)c2ccccc2)sc2c1CCc1ccccc1-2 ?
HCV NS3 hel inh: inactive; HSP90 inh: inactive; FID counter: inactive; HSF-1 act: 74; HSF1 inh: inactive; HCV core dimer: inactive

What do the screens show for `CN(C)N1C(=O)/C(=C/c2ccco2)SC1=Nc1ccccc1`?
HSF-1 act: inactive; HSF1 inh: inactive; HCV core dimer: inactive

What do the screens show for `Cc1nn(CC(=O)NCCCN2CCC(N3CCCCC3)CC2)c(=O)c2cc(-c3ccccc3)nn12`?
HCV NS3 hel inh: inactive; HSP90 inh: inactive; FID counter: 38; HSF-1 act: inactive; HSF1 inh: inactive; HCV core dimer: inactive

Results for S=C(c1ccc(-c2ccc(Cl)c(Cl)c2)o1)N1CCOCC1 ?
HCV NS3 hel inh: inactive; HSP90 inh: inactive; FID counter: inactive; HSF-1 act: 59; HSF1 inh: inactive; HCV core dimer: inactive

How did COc1ccccc1C(=O)NCCC(=O)Nc1nc2ccccc2[nH]1 do in these assays?
HSF-1 act: inactive; HSF1 inh: inactive; HCV core dimer: inactive

What do the screens show for `O=c1[nH]cccc1-c1nc2ccccc2n1Cc1ccc(F)cc1`?
HCV NS3 hel inh: inactive; HSP90 inh: inactive; FID counter: inactive; HSF-1 act: inactive; HSF1 inh: inactive; HCV core dimer: inactive

What do the screens show for `CC(=O)OCC(=O)Nc1ccccc1C`?
HCV NS3 hel inh: inactive; HSP90 inh: inactive; FID counter: inactive; HSF-1 act: inactive; HSF1 inh: inactive; HCV core dimer: inactive

Results for Cc1ccc(Cl)cc1Nc1nc(-c2sc(NC(=O)c3ccco3)nc2C)cs1 ?
HCV NS3 hel inh: inactive; HSP90 inh: inactive; FID counter: inactive; HSF-1 act: inactive; HSF1 inh: inactive; HCV core dimer: inactive

How did Cc1c(C(=O)NCCc2ccccc2)oc2ccccc12 do in these assays?
HCV NS3 hel inh: inactive; HSP90 inh: inactive; FID counter: inactive; HSF-1 act: 62; HSF1 inh: inactive; HCV core dimer: inactive

How did O=c1c(/C=N\NS(=O)(=O)c2ccccc2)coc2ccc(Cl)cc12 do in these assays?
HCV NS3 hel inh: inactive; HSP90 inh: inactive; FID counter: inactive; HSF-1 act: inactive; HSF1 inh: -75; HCV core dimer: inactive

Results for CSc1cccc(NC(=O)CN(C)S(=O)(=O)c2ccccc2)c1 ?
HCV NS3 hel inh: inactive; HSP90 inh: inactive; FID counter: inactive; HSF-1 act: 67; HSF1 inh: inactive; HCV core dimer: inactive

Screens (PubChem BioAssay)
